Experimental data taken from ChEMBL document CHEMBL4312005, “Optimization of pyrrolizine-based Schiff bases with 4-thiazolidinone motif: Design, synthesis and investigation of cytotoxicity and anti-inflammatory potency” (Eur J Med Chem, 2020).

Tests used:
[1] = target: Epidermal growth factor receptor (Homo sapiens) (UniProt P00533); experiment: Inhibition of EGFR (unknown origin) assessed as enzyme activity incubated for 15 mins by [gamma-33]ATP based scintillation counting method relative to control; set-up: scale not given: the % may be the effect or the level left
[2] = target: T1, Aurora kinase A (Homo sapiens) (UniProt O14965); experiment: Inhibition of recombinant human N-terminal GST-tagged full length Aurora A expressed in baculovirus infected Sf9 insect cells assessed as enzyme activity incubated for 15 mins by [gamma-33]ATP based scintillation counting method relative to control; set-up: scale not given: the % may be the effect or the level left
T1 sequence (whole entry): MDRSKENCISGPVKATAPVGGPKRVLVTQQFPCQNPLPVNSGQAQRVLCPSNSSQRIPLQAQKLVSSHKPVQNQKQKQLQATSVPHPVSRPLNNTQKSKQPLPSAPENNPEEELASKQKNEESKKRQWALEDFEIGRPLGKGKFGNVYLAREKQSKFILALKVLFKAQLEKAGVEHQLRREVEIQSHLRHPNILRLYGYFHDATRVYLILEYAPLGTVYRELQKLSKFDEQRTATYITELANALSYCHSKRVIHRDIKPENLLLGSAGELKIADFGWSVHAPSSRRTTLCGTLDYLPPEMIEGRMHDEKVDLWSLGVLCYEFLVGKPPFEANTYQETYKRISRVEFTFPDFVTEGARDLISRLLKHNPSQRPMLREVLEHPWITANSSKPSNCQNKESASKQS

[3] = target: Casein kinase I isoform alpha (Homo sapiens) (UniProt P48729); experiment: Inhibition of CK1alpha1 (unknown origin) assessed as enzyme activity incubated for 15 mins by [gamma-33]ATP based scintillation counting method relative to control; set-up: scale not given: the % may be the effect or the level left
[4] = target: Ribosomal protein S6 kinase alpha-5 (Homo sapiens) (UniProt O75582); experiment: Inhibition of recombinant human N-terminal GST-tagged full length MSK1 expressed in baculovirus infected Sf9 insect cells assessed as enzyme activity incubated for 15 mins by [gamma-33]ATP based scintillation counting method relative to control; set-up: scale not given: the % may be the effect or the level left
[5] = target: Vascular endothelial growth factor receptor 1 (Homo sapiens) (UniProt P17948); experiment: Inhibition of recombinant human N-terminal GST-tagged FLT1 (784 to end residues) expressed in baculovirus infected Sf9 insect cells assessed as enzyme activity incubated for 15 mins by [gamma-33]ATP based scintillation counting method relative to control; set-up: scale not given: the % may be the effect or the level left
[6] = target: T2, Mitogen-activated protein kinase kinase kinase 5 (Homo sapiens) (UniProt Q99683); experiment: Inhibition of recombinant human N-terminal GST-tagged ASK1 (649 to 946 residues) expressed in baculovirus infected Sf9 insect cells assessed as enzyme activity incubated for 15 mins by [gamma-33]ATP based scintillation counting method relative to control; set-up: scale not given: the % may be the effect or the level left
T2 sequence (whole entry): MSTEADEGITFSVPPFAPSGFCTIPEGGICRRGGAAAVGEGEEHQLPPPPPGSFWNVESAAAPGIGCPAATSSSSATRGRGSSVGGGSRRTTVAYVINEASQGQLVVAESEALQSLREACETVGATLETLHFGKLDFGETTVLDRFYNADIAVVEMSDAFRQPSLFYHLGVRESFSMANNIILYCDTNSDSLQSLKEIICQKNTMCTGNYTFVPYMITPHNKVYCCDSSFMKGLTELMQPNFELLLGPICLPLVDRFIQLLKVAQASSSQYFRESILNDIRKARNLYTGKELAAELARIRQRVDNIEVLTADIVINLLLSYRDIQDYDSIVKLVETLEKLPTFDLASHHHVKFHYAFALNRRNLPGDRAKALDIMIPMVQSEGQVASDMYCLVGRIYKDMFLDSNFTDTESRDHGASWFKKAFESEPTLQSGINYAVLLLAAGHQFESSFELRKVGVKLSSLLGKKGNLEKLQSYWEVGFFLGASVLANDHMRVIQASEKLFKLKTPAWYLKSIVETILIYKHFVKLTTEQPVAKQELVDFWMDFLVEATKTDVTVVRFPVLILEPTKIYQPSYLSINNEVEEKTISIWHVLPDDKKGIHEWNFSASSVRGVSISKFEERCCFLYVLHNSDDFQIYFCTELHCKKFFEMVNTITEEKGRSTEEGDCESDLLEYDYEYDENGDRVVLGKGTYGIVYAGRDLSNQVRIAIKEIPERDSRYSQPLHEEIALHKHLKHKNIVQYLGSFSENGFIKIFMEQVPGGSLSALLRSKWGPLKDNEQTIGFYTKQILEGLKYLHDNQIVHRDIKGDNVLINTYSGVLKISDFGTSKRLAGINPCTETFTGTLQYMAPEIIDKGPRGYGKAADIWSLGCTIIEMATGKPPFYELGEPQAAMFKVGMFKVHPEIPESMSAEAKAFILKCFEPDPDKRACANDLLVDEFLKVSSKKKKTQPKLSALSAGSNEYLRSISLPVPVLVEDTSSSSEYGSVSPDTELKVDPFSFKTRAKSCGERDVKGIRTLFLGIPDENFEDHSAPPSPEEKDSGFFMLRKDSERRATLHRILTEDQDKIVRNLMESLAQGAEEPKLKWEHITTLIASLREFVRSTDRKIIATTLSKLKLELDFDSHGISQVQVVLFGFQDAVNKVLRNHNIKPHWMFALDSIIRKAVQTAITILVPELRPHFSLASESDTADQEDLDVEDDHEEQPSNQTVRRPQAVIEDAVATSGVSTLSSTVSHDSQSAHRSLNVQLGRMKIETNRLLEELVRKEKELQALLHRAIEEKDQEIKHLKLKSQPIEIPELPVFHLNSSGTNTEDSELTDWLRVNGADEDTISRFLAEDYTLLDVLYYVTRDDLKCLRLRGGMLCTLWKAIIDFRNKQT

MRC5 = experiment: Cytotoxicity against human MRC5 cells assessed as reduction in cell growth incubated for 72 hrs by MTT assay; assay type: cell-based; settings: MRC5, 72 h
Procedure, shortened: (§1)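 MTT assay on MCF-7, A2780, HT29 and normal MRC5 fibroblast lines (ATCC) grown in DMEM with 10% FBS. Cells exposed to compounds for 72 h, then reduced MTT read at 570 nm.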

A2780 = experiment: Antiproliferative activity against human A2780 cells assessed as reduction in cell growth incubated for 72 hrs by MTT assay; assay type: functional, cell-based; settings: A2780, 72 h; procedure, shortened: as §1
[7] = target: Cyclin-dependent kinase 2 (Homo sapiens, UniProt P24941); experiment: Inhibition of CDK2 (unknown origin) incubated for 40 mins by ADP-glo assay
[8] = target: Prostaglandin G/H synthase 1 (Homo sapiens, UniProt P23219); experiment: Inhibition of human COX1 using arachidonic acid as substrate incubated for 2 mins by ELISA method
MCF7 = experiment: Antiproliferative activity against human MCF7 cells assessed as reduction in cell growth incubated for 72 hrs by MTT assay; assay type: functional, cell-based; settings: MCF7, 72 h; procedure, shortened: as §1
HT-29 = experiment: Antiproliferative activity against human HT-29 cells assessed as reduction in cell growth incubated for 72 hrs by MTT assay; assay type: functional, cell-based; settings: HT-29, 72 h; procedure, shortened: as §1

Chain of Casein kinase I isoform alpha (Homo sapiens) (P48729 2-337 limits assumed): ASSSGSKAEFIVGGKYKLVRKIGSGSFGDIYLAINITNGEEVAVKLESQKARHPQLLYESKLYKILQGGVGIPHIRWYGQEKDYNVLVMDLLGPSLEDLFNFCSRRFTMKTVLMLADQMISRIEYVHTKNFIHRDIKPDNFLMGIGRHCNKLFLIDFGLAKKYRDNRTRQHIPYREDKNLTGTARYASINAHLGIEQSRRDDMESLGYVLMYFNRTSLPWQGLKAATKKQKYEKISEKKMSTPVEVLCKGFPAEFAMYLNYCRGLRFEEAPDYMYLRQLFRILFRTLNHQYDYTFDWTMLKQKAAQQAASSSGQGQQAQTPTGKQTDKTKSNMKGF
Chain of Epidermal growth factor receptor (Homo sapiens) (P00533 whole entry): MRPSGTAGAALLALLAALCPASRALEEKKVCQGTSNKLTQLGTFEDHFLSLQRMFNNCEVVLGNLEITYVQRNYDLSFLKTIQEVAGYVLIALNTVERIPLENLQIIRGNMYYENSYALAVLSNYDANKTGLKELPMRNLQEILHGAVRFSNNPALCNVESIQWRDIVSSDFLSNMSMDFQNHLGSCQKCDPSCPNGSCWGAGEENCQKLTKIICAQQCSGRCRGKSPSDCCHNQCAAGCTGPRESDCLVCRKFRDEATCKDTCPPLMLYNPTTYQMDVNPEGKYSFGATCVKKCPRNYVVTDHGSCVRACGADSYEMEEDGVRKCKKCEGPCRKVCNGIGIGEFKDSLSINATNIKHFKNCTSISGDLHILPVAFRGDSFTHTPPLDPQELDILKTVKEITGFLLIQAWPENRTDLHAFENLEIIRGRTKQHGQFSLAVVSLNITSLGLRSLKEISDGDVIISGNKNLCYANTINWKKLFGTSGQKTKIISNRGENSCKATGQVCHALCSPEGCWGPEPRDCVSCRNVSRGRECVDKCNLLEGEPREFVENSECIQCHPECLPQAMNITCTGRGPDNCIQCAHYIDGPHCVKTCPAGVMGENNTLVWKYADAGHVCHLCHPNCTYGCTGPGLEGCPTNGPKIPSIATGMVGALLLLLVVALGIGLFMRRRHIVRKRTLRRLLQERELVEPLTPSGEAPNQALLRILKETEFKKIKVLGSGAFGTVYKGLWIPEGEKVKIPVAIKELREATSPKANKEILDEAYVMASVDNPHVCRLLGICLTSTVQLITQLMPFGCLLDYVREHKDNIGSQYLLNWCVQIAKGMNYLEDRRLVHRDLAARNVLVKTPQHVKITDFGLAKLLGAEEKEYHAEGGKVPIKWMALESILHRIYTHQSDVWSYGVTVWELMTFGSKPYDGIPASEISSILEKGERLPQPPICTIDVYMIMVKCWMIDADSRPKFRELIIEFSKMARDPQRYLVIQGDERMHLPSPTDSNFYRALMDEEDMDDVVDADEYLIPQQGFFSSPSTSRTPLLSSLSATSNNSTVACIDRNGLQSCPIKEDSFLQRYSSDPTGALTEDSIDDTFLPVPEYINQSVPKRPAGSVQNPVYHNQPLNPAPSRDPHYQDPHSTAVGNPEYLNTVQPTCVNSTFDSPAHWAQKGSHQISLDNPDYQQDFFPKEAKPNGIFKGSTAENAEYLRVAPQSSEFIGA
Chain of Prostaglandin G/H synthase 1 (P23219 whole entry): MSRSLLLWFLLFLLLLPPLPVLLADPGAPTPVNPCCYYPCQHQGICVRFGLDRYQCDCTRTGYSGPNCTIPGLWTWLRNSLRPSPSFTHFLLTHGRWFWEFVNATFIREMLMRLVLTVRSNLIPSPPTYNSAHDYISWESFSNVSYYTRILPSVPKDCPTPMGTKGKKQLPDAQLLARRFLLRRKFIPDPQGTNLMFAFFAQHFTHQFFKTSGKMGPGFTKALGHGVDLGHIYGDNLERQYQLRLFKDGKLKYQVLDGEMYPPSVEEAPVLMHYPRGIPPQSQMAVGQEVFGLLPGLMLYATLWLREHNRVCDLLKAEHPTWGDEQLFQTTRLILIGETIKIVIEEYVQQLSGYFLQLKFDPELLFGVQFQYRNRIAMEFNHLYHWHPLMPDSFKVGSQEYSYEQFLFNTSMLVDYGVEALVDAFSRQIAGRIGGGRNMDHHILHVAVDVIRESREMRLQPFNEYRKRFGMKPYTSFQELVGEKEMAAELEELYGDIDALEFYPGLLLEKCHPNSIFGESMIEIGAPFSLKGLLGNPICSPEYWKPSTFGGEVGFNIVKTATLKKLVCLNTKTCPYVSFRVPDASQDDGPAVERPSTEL
Chain of Vascular endothelial growth factor receptor 1 (Homo sapiens) (P17948 whole entry, the tested form may be a part): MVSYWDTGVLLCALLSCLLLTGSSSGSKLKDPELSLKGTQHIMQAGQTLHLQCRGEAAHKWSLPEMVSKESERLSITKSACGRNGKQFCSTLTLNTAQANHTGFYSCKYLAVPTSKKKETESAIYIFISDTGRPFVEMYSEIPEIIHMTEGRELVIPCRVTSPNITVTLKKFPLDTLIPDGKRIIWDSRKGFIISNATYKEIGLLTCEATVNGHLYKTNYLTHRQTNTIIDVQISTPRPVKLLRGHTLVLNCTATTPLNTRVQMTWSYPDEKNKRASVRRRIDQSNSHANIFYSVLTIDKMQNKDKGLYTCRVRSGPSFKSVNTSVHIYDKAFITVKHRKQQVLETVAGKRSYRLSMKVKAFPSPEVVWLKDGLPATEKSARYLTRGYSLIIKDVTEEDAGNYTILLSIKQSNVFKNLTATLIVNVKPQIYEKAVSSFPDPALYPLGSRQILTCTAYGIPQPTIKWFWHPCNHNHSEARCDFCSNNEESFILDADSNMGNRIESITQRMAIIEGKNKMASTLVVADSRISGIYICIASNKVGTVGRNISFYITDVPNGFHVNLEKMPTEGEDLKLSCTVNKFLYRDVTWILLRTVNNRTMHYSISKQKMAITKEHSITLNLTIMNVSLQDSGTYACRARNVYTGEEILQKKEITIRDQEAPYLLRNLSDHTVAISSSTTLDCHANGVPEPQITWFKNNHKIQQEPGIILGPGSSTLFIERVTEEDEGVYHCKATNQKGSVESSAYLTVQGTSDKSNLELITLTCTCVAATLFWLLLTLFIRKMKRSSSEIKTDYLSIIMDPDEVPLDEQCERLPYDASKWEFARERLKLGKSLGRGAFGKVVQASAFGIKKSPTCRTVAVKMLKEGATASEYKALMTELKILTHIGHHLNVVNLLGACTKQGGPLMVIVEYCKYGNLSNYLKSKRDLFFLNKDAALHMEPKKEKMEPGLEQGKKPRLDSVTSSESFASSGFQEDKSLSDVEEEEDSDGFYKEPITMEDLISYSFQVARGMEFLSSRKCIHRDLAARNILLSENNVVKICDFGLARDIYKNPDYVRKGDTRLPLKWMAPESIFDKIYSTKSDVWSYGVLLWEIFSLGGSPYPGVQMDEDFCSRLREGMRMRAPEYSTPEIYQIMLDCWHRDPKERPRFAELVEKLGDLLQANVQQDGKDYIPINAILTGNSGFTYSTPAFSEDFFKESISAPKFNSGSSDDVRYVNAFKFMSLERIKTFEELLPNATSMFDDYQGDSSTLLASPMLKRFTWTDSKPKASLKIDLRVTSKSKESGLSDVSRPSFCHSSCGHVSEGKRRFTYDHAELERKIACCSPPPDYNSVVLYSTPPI
Chain of Ribosomal protein S6 kinase alpha-5 (Homo sapiens) (O75582 whole entry, looked up): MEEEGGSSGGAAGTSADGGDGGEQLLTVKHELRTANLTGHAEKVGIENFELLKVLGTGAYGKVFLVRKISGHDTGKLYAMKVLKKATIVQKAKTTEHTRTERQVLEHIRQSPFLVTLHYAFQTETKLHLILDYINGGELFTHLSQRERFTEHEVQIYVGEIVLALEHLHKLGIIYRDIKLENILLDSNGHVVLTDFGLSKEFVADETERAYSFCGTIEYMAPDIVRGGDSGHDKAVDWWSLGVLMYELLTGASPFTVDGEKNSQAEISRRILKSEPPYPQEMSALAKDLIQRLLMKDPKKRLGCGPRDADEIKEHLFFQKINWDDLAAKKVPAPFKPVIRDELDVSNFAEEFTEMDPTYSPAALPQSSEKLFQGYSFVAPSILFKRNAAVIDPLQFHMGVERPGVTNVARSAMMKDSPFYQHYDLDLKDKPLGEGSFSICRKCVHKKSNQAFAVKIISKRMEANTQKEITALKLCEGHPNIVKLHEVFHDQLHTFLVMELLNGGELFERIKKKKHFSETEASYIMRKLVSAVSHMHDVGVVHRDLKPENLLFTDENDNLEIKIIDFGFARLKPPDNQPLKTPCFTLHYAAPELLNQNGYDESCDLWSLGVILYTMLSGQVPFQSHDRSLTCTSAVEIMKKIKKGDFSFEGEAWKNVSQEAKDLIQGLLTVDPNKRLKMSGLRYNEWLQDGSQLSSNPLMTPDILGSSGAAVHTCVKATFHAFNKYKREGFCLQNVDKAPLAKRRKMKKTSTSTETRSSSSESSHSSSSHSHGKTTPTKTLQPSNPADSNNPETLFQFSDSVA

Row | SMILES | Activity [1] | Activity [2] | Activity [3] | Activity [4] | Activity [5] | Activity [6] | IC50 (MRC5) | IC50 (A2780) | IC50 [7] | IC50 [8] | IC50 (MCF7) | IC50 (HT-29)
1 | Cc1ccc(NC(=O)c2ccc(CN3CCN(C)CC3)cc2)cc1Nc1nccc(-c2cccnc2)n1 | 13% | -38% | 0% | 49% | -10% | 5% | – | – | – | – | – | –
2 | CCC1SCC(=O)N1c1c(C#N)c2n(c1C(=O)Nc1ccccc1)CCC2 (configuration not stated) | 10% | -11% | -16% | -23% | 32% | -3% | 630 nM | 220 nM | 630 nM | 43700 nM | 160 nM | 600 nM
3 | CC(C)C/C=N/c1c(C#N)c2n(c1C(=O)Nc1ccc(Br)cc1)CCC2 | 40% | 1% | 6% | 29% | 1% | 26% | 25800 nM | 520 nM | 1270 nM | > 100000 nM | 100 nM | 670 nM
4 | CC/C=N/c1c(C#N)c2n(c1C(=O)Nc1ccccc1)CCC2 | -10% | -8% | -23% | -22% | 18% | -14% | 3170 nM | 15600 nM | 580 nM | > 100000 nM | 570 nM | 200 nM
